The values below come from ChEMBL document CHEMBL5344427, “Small Molecule Ligands of the BET-like Bromodomain, SmBRD3, Affect Schistosoma mansoni Survival, Oviposition, and Development” (J Med Chem, 2023).

SMILES strings stand for the structures. Activity calls are given as the source filed them. The rule behind the calls is not given here.

A word on the EC50: it is the concentration needed to bring the measured effect to its halfway point. In general, pKd refers to the negative decadic logarithm of the Kd, by convention in mol/L. In general, Kd refers to the equilibrium constant for the complex coming apart.

The first series concerns Schistosoma mansoni. Nature of the series: Antiparasitic activity against Schistosoma mansoni adult worms assessed as lethality at 20 uM incubated for 72 hrs. In kind it is functional, organism-based.
Settings: not given
Turning to `CC(=O)N1c2ccc(-c3ccc(C(=O)O)cc3)cc2[C@H](Nc2ccc3ncsc3c2)C[C@@H]1C`, the result was inactive.

`CCOC(=O)c1ccc(-c2ccc3c(c2)[C@H](Nc2ccc4sccc4c2)C[C@H](C)N3C(C)=O)cc1`: the result was inactive.

Turning to `CCOC(=O)c1ccc(-c2ccc3c(c2)[C@H](Nc2ccc4ccoc4c2)C[C@H](C)N3C(C)=O)cc1`, the outcome was inactive.

Turning to `CC(=O)N1c2ccc(-c3ccc(C(=O)O)cc3)cc2[C@H](Nc2ccc3ncccc3c2)C[C@@H]1C`, the result was inactive.

In the case of `CC(=O)N1c2ccc(-c3ccc(C(=O)O)cc3)cc2[C@H](Nc2ccc3ccoc3c2)C[C@@H]1C`, the result was inactive.

For `CC(=O)N1c2ccc(-c3ccc(C(=O)O)cc3)cc2[C@H](Nc2ccc3[nH]ccc3c2)C[C@@H]1C`, the result was inactive.

As to `O=C(C1CCCCC1)N1CC(=O)N2CCc3ccccc3C2C1` (stereo unspecified), the result was inactive.

In the case of `CC(=O)N1c2ccc(-c3ccc(C(=O)O)cc3)cc2[C@H](Nc2ccc3ccsc3c2)C[C@@H]1C`, the result was inactive.

With `CCOC(=O)c1ccc(-c2ccc3c(c2)[C@H](Nc2ccc4ccsc4c2)C[C@H](C)N3C(C)=O)cc1`, the result was inactive.

For `CCOC(=O)c1ccc(-c2ccc3c(c2)[C@H](Nc2ccc4ncccc4c2)C[C@H](C)N3C(C)=O)cc1`, the outcome was inactive.

Consider `CCOC(=O)c1ccc(-c2ccc3c(c2)[C@H](Nc2ccc4[nH]ccc4c2)C[C@H](C)N3C(C)=O)cc1`, for which the outcome was inactive.

The next series deals with Schistosoma mansoni. Nature of the series: Antiparasitic activity against Schistosoma mansoni adult worms assessed as reduction in oviposition at 20 uM incubated for 72 hrs by imaging analysis. The format is functional, organism-based.
Settings: not given
Summed up: (§1)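 Adult worm pairs perfused from TO mice infected percutaneously 7 weeks earlier with 180 cercariae; 1 pair/well in duplicate, dosed at 20 μM in 0.2% DMSO for 72 h. Motility scored by digital image processing (WormassayGP2); in vitro laid eggs counted and pairing noted. DMSO negative and praziquantel positive controls; n = 2 independent screens, 2 technical replicates each.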
`CCOC(=O)c1ccc(-c2ccc3c(c2)[C@H](Nc2ccc4ccsc4c2)C[C@H](C)N3C(C)=O)cc1`: the outcome was Active.

System in the next series: not listed separately
Nature of the series: Drug uptake in Schistosoma mansoni adult worms at 20 uM incubated for 24 hrs followed by compound washout thrice and subsequent addition of fresh medium without compound by LC-MS analysis. In kind it is ADME.
Settings: not given
Summed up:
(§2)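 Adult worms exposed to 20 μM compound for 24 h, medium exchanged three times, worms then lysed; parent and acid levels in lysate quantified by LCMS.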
For `CCOC(=O)c1ccc(-c2ccc3c(c2)[C@H](Nc2ccc4ncccc4c2)C[C@H](C)N3C(C)=O)cc1`, the Drug uptake result is recorded as “Active”.

A further series relates to Schistosoma mansoni. The series is described as follows: Antiparasitic activity against Schistosoma mansoni assessed as effect on schistosomula motility incubated for 72 hrs by high content imaging analysis. In kind it is functional, organism-based.
Settings: not given
Summed up: (§3)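 Schistosomula from mechanically transformed cercariae, 120/well, dosed from 10 mM DMSO stock at 20 and 10 μM final in duplicate (0.625% DMSO), ≥4 independent screens (Z′ >0.35). Auranofin 10 μM positive and DMSO negative controls. Phenotype and motility read by high content imaging after 72 h.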
In the case of `CC(=O)N1c2ccc(-c3ccc(C(=O)O)cc3)cc2[C@H](Nc2ccc3ncsc3c2)C[C@@H]1C`, the EC50 was determined as 2.85 µM.

For the compound `CC(=O)N1c2ccc(-c3ccc(C(=O)O)cc3)cc2[C@H](Nc2ccc3ncccc3c2)C[C@@H]1C`, the EC50 was 3.3 µM.

Regarding `CC(=O)N1c2ccc(-c3ccc(C(=O)O)cc3)cc2[C@H](Nc2ccc3ccoc3c2)C[C@@H]1C`, the EC50 came out at 3.92 µM.

Regarding `CC(=O)N1c2ccc(-c3ccc(C(=O)O)cc3)cc2[C@H](Nc2ccc3[nH]ccc3c2)C[C@@H]1C`, the EC50 was found to be 1.81 µM.

Another series deals with Schistosoma mansoni. Nature of the series: Antiparasitic activity against Schistosoma mansoni adult worms assessed as effect on worm motility at 20 uM incubated for 72 hrs by imaging analysis. The format is functional, organism-based.
Settings: not given
Summed up:
as §1
On to `CCOC(=O)c1ccc(-c2ccc3c(c2)[C@H](Nc2ccc4ccsc4c2)C[C@H](C)N3C(C)=O)cc1`, for which the result was Active.

System in the next series: not listed separately
Nature of the series: Prodrug conversion in Schistosoma mansoni adult worms assessed as 4-{(2S,4R)-1-acetyl-2-methyl-4-[(quinolin-6-yl)amino]-1,2,3,4-tetrahydroquinolin-6-yl}benzoic acid metabolite formation at 20 uM incubated for 24 hrs followed by compound washout thrice and subsequent addition of fresh medium without compound by LC-MS analysis. In kind it is ADME.
Settings: not given
Put shortly: as §2
As to `CCOC(=O)c1ccc(-c2ccc3c(c2)[C@H](Nc2ccc4ncccc4c2)C[C@H](C)N3C(C)=O)cc1`, the Drug metabolism result was “Metabolite_Detected”.

In the next series the test system is Schistosoma mansoni. Nature of the series: Antiparasitic activity against Schistosoma mansoni adult worms assessed as reduction in worm pairing at 20 uM incubated for 72 hrs by imaging analysis. In kind it is functional, organism-based.
Settings: not given
Summed up: as §1
On to `CCOC(=O)c1ccc(-c2ccc3c(c2)[C@H](Nc2ccc4ccsc4c2)C[C@H](C)N3C(C)=O)cc1`, for which the outcome was Active.

Biological target in another series: not listed separately
The series is described as follows: Binding affinity to Schistosoma mansoni BRD3 BD 2 assessed as dissociation constant by ITC analysis.
Settings: not given
A general note: In ITC the heat of successive injections is recorded.
Take `CC(=O)N1c2ccc(-c3ccc(C(=O)O)cc3)cc2[C@H](Nc2ccc3ncsc3c2)C[C@@H]1C`: the pKd is 5.9.

For `CCOC(=O)c1ccc(-c2ccc3c(c2)[C@H](Nc2ccc4ccoc4c2)C[C@H](C)N3C(C)=O)cc1`, the Kd amounted to 1.18 µM.

As to `CC(=O)N1c2ccc(-c3ccc(C(=O)O)cc3)cc2[C@H](Nc2ccc3ncccc3c2)C[C@@H]1C`, the pKd is given as 6.4.

In the case of `CC(=O)N1c2ccc(-c3ccc(C(=O)O)cc3)cc2[C@H](Nc2ccc3ccoc3c2)C[C@@H]1C`, the pKd was 5.9.

In the case of `CC(=O)N1c2ccc(-c3ccc(C(=O)O)cc3)cc2[C@H](Nc2ccc3[nH]ccc3c2)C[C@@H]1C`, the pKd came to 6.2.

As for `CC(=O)N1c2ccc(-c3ccc(C(=O)O)cc3)cc2[C@H](Nc2ccc3ccsc3c2)C[C@@H]1C`, the pKd is 6.2.

For the compound `COc1cc2c3c(cnc2cc1-c1c(C)noc1C)NC(=O)C3[C@H](C)c1ccccn1` (stereo partly specified), the pKd is given as 5.2.

Regarding `CCOC(=O)c1ccc(-c2ccc3c(c2)[C@H](Nc2ccc4ncccc4c2)C[C@H](C)N3C(C)=O)cc1`, the Kd was 0.364 µM.

As to `CCOC(=O)c1ccc(-c2ccc3c(c2)[C@H](Nc2ccc4[nH]ccc4c2)C[C@H](C)N3C(C)=O)cc1`, the Kd was determined as 0.651 µM.

System in a further series: not listed separately
Nature of the series: Prodrug conversion in Schistosoma mansoni adult worms assessed as ester hydrolysis in media at 20 uM incubated for 24 hrs followed by compound washout thrice and subsequent addition of fresh medium without compound by LC-MS analysis.
Settings: not given
The format is ADME.
With `CCOC(=O)c1ccc(-c2ccc3c(c2)[C@H](Nc2ccc4ncccc4c2)C[C@H](C)N3C(C)=O)cc1`, the Drug metabolism entry was “Metabolite_Detected”.

In another series the test system is Schistosoma mansoni. Nature of the series: Antiparasitic activity against Schistosoma mansoni assessed as inhibition of miracidia to sporocyst transformation incubated for 48 hrs by enumeration method. In kind it is functional, organism-based. Particulars: dose 0.5-25 µM. Summed up: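 Miracidia hatched from eggs, washed in Chernin's balanced salt solution, 15–25 per well. Exposed to 0.5, 2.0, 5.0, 10 and 25 μM final in 1% DMSO, 48 h at 26 °C in the dark. Dead, partially and fully transformed parasites counted as % of population. Three independent experiments, two technical replicates each; CBSS/1% DMSO negative control.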
For the compound `CCOC(=O)c1ccc(-c2ccc3c(c2)[C@H](Nc2ccc4ccsc4c2)C[C@H](C)N3C(C)=O)cc1`, the inhibition result was “Dose-Dependent Effect”.

On to `CCOC(=O)c1ccc(-c2ccc3c(c2)[C@H](Nc2ccc4ncccc4c2)C[C@H](C)N3C(C)=O)cc1`, for which the inhibition result is “Dose-Dependent Effect”.

For the next series, the system named is Schistosoma mansoni. Nature of the series: Antiparasitic activity against Schistosoma mansoni assessed as effect on schistosomula phenotype incubated for 72 hrs by high content imaging analysis. The format is functional, organism-based.
Settings: not given
Put shortly: as §3
In the case of `CC(=O)N1c2ccc(-c3ccc(C(=O)O)cc3)cc2[C@H](Nc2ccc3ncsc3c2)C[C@@H]1C`, the EC50 is 2.14 µM.

As for `CC(=O)N1c2ccc(-c3ccc(C(=O)O)cc3)cc2[C@H](Nc2ccc3ncccc3c2)C[C@@H]1C`, the EC50 amounted to 1.11 µM.

As to `CC(=O)N1c2ccc(-c3ccc(C(=O)O)cc3)cc2[C@H](Nc2ccc3ccoc3c2)C[C@@H]1C`, the EC50 came out at 2.43 µM.

On to `CC(=O)N1c2ccc(-c3ccc(C(=O)O)cc3)cc2[C@H](Nc2ccc3[nH]ccc3c2)C[C@@H]1C`, for which the EC50 stood at 2.97 µM.
